In ChEMBL document CHEMBL3232756, “Synthesis and biological evaluation of N-dehydrodipeptidyl-N,N'-dicyclohexylurea analogs” (Eur J Med Chem, 2014):
Values after ≈ are worked out from the molar mass of the structure shown.

Tests used:
Aspergillus niger [1] = assay: Antimicrobial activity against Aspergillus niger MTCC 292 at 500 ug/ml after 24 hrs by cup plate method; assay type: functional; details: MTCC 292, 24 h, read-out: DIZ
Candida albicans [2] = assay: Antimicrobial activity against Candida albicans MTCC 227 at 500 ug/ml after 24 hrs by cup plate method; assay type: functional; details: MTCC 227, 24 h, read-out: DIZ
Staphylococcus aureus [3] = assay: Antimicrobial activity against Staphylococcus aureus MTCC 96 at 0.02 ml of 1 mg/ml after 24 hrs by cup plate method; assay type: functional; details: MTCC 96, 24 h, read-out: DIZ
How it was run: (§1)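 Cup-plate diffusion on Mueller-Hinton/nutrient agar swab-streaked with suspension, 6 mm cups bored. Each compound at 1 mg/ml in DMSO, 0.02 ml per cup; DMSO as solvent control. Amoxicillin for bacteria and fluconazole for fungi at 200 and 500 respectively as references. Incubation 37 °C for 24 h. Inhibition zone diameter in mm, triplicate, mean ± SD.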

[4] = Cytotoxicity against brine shrimps larvae assessed as mortality after 24 hrs; assay type: organism-based; details: artemia, in vivo; read-out: ED50
How it was run: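 Shrimp eggs were hatched in filtered artificial sea water (38 g sea salt/L) in a divided tank. Larvae were exposed in vials at several concentrations under a lamp, and survivors were counted 24 h later. ED50 and 95% confidence intervals were derived from % larvae surviving by Finney probit analysis.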

Mus musculus [5] = assay: Analgesic activity in Swiss albino mouse assessed as inhibition of acetic acid-induced writhing response at 100 mg/kg, po administered 1 hr before acetic acid challenge after 5 mins; assay type: functional
Rattus norvegicus = assay: Antiinflammatory activity in Wister rat assessed as inhibition of carrageenan-induced paw edema at 100 mg/kg, po administered 1 hr before carrageenan challenge measured after 3 hrs by plethysmograph analysis; assay type: functional
How it was run: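 Rats of either sex, 150–220 g, food withheld 4 h. Compound or diclofenac sodium 100 mg/kg p.o., or 0.5% sodium CMC at 10 ml/kg as vehicle control, given 1 h before 0.05 ml of 1% carrageenan subplantar into the right hind paw. Paw volume read by water-displacement plethysmograph at 0, 30, 60, 120 and 180 min. % edema inhibition = 100(1−Vt/Vc); n=5, control n=6; ANOVA/Dunnett.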

[6] = tested on: Radical scavenging activity; assay: Antioxidant activity assessed as DPPH radical scavenging activity after 20 to 30 mins; assay type: functional
How it was run: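 Test solution (2 ml at 25, 50, 75, 100, 125) mixed with 2 ml ethanolic DPPH, held in the dark at ambient temperature 20–30 min, then A517 read against an ethanol blank. Tocopherol used as standard. % scavenging = (Acontrol−Atest)/Acontrol×100, run in triplicate. IC50 read graphically from the % scavenging versus concentration plot.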

Pseudomonas aeruginosa [7] = assay: Antimicrobial activity against Pseudomonas aeruginosa MTCC 1688 at 0.02 ml of 1 mg/ml after 24 hrs by cup plate method; assay type: functional; details: MTCC 1688, 24 h, read-out: DIZ; how it was run: as §1
Brain = assay: Antioxidant activity against lipid peroxidation in Wister rat brain homogenates assessed as thiobarbituric acid reactive substance formation after 30 mins by spectrophotometer analysis; assay type: functional, tissue-based; details: 0.5 h
How it was run: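 Whole brain minus cerebellum from overnight-fasted rats of either sex, 200–220 g. Homogenized 10% w/v in 0.15 M KCl and spun at 800 rpm for 10 min. Reaction incubated 37 °C for 30 min, then TBA:TCA (1:1) and BHT added, heated 80 °C for 20 min, cooled, centrifuged, A532 read.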

Mus musculus [8] = assay: Acute toxicity in Swiss albino mouse assessed as mortality up to 1500 mg/kg, po; assay type: organism-based; design: dose 1500 mg/kg, route oral; details: in vivo
How it was run: (§2)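 Swiss albino mice (6–8 weeks, 25–30 g) were dosed orally at 500, 1000 or 1500 mg/kg, following OECD guidelines. Body weight, food and water intake, behavioural patterns and mortality were recorded and compared with a control group.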

Bacillus subtilis [9] = assay: Antimicrobial activity against Bacillus subtilis MTCC 441 at 0.02 ml of 1 mg/ml after 24 hrs by cup plate method; assay type: functional; details: MTCC 441, 24 h, read-out: DIZ; how it was run: as §1
Aspergillus niger [10] = assay: Antimicrobial activity against Aspergillus niger MTCC 292 at 0.02 ml of 1 mg/ml after 24 hrs by cup plate method; assay type: functional; details: MTCC 292, 24 h, read-out: DIZ; how it was run: as §1
Escherichia coli [11] = assay: Antimicrobial activity against Escherichia coli ESS 2231 at 0.02 ml of 1 mg/ml after 24 hrs by cup plate method; assay type: functional; details: ESS 2231, 24 h, read-out: DIZ; how it was run: as §1
Candida albicans [12] = assay: Antimicrobial activity against Candida albicans MTCC 227 at 0.02 ml of 1 mg/ml after 24 hrs by cup plate method; assay type: functional; details: MTCC 227, 24 h, read-out: DIZ; how it was run: as §1
[13] = Antioxidant activity assessed as trolox equivalents of cupric reducing antioxidant capacity after 30 mins; assay type: functional
How it was run: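 Mix of 1 ml CuCl2 (10 mM), 1 ml ethanolic neocuproine (7.5 mM), 1 ml ammonium acetate buffer (pH 7.0, 1 M), 1 ml compound or standard solution and 0.1 ml water, total 4.1 ml. A450 read after 30 min against reagent blank. TEAC = ε test/ε Trolox.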

Mus musculus [14] = assay: Acute toxicity in Swiss albino mouse assessed as gross behavioral changes up to 1500 mg/kg, po; assay type: organism-based; design: dose 1500 mg/kg, route oral; details: in vivo; how it was run: as §2
[15] = Antioxidant activity assessed as hydroxyl radical scavenging activity after 15 mins; assay type: functional
How it was run: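 Deoxyribose degradation mix: 2-deoxy-2-ribose 2.8 mM, KH2PO4–KOH 20 mM pH 7.4, FeCl3, EDTA, H2O2 1.0 mM, ascorbic acid, plus compound in methanol. Incubated 1 h at 37 °C. A 0.5 ml aliquot taken with 1 ml 2.8% TCA and 1 ml 1% TBA, heated 90 °C for 15 min, cooled, A532 read. % inhibition against blank.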

Pseudomonas aeruginosa [16] = assay: Antimicrobial activity against Pseudomonas aeruginosa MTCC 1688 at 200 ug/ml after 24 hrs by cup plate method; assay type: functional; details: MTCC 1688, 24 h, read-out: DIZ
Staphylococcus aureus [17] = assay: Antimicrobial activity against Staphylococcus aureus MTCC 96 at 200 ug/ml after 24 hrs by cup plate method; assay type: functional; details: MTCC 96, 24 h, read-out: DIZ
Bacillus subtilis [18] = assay: Antimicrobial activity against Bacillus subtilis MTCC 441 at 200 ug/ml after 24 hrs by cup plate method; assay type: functional; details: MTCC 441, 24 h, read-out: DIZ
Escherichia coli [19] = assay: Antimicrobial activity against Escherichia coli ESS 2231 at 200 ug/ml after 24 hrs by cup plate method; assay type: functional; details: ESS 2231, 24 h, read-out: DIZ

| SMILES | zone of inhibition at 1000 µg/mL (Staphylococcus aureus [3]) | LC50 at 24 h [4] | inhibition in vivo at 100 mg/kg (Mus musculus [5]) | inhibition in vivo at 100 mg/kg (Rattus norvegicus) | IC50 [6] | zone of inhibition at 1000 µg/mL (Pseudomonas aeruginosa [7]) | IC50 (Brain) | Activity (Mus musculus [8]) | zone of inhibition at 1000 µg/mL (Bacillus subtilis [9]) | zone of inhibition at 1000 µg/mL (Aspergillus niger [10]) | zone of inhibition at 1000 µg/mL (Escherichia coli [11]) | zone of inhibition at 1000 µg/mL (Candida albicans [12]) | TEAC (Trolox equivalents) [13] | Activity (Mus musculus [14]) | IC50 [15] | also measured |
| --- | --- | --- | --- | --- | --- | --- | --- | --- | --- | --- | --- | --- | --- | --- | --- | --- |
| OC(Cn1cncn1)(Cn1cncn1)c1ccc(F)cc1F [FLUCONAZOLE] | – | – | – | – | – | – | – | – | – | – | – | – | – | – | – | zone of inhibition at 500 µg/mL (Aspergillus niger [1]): 24 mm; zone of inhibition at 500 µg/mL (Candida albicans [2]): 23.2 mm |
| O=C(NC(CS)C(=O)N(C(=O)NC1CCCCC1)C1CCCCC1)/C(=C\c1ccc(Cl)cc1)NC(=O)c1ccccc1 (configuration not stated) | 16.5 mm | 10 µg/mL (≈ 16.4 µM) | 40.8% | 22.8% | 57.1 µM | 17.4 mm | 60.7 µM | Non-toxic | 18.4 mm | 21.2 mm | 18.3 mm | 13.5 mm | 2.65 | Non-toxic | 66.3 µM | – |
| O=C(NCC(=O)N(C(=O)NC1CCCCC1)C1CCCCC1)/C(=C\c1ccc(O)cc1)NC(=O)c1ccccc1 | 13.4 mm | 9.1 µg/mL (≈ 16.6 µM) | 27.6% | 31.5% | 51 µM | 18.5 mm | 65.6 µM | Non-toxic | 22.4 mm | 12.4 mm | 19.8 mm | 13.2 mm | 2.91 | Non-toxic | 74.7 µM | – |
| O=C(NC(CS)C(=O)N(C(=O)NC1CCCCC1)C1CCCCC1)/C(=C\c1ccccc1)NC(=O)c1ccccc1 (configuration not stated) | 24.4 mm | 3.53 µg/mL (≈ 6.12 µM) | 56.8% | 43.4% | 44.4 µM | 20.6 mm | 59.5 µM | Non-toxic | 23.2 mm | 18.3 mm | 25.8 mm | 17.4 mm | 3.84 | Non-toxic | 64.4 µM | – |
| O=C(NC(CS)C(=O)N(C(=O)NC1CCCCC1)C1CCCCC1)/C(=C\c1ccc(O)cc1)NC(=O)c1ccccc1 (configuration not stated) | 24.8 mm | 4.38 µg/mL (≈ 7.39 µM) | 43.2% | 41.3% | 47.2 µM | 20.7 mm | 54.4 µM | Non-toxic | 24.4 mm | 24.5 mm | 23.5 mm | 26.6 mm | 3.91 | Non-toxic | 54 µM | – |
| CC1(C)S[C@@H]2[C@H](NC(=O)[C@H](N)c3ccc(O)cc3)C(=O)N2[C@H]1C(=O)O [AMOXICILLIN] | – | – | – | – | – | – | – | – | – | – | – | – | – | – | – | zone of inhibition at 200 µg/mL (Pseudomonas aeruginosa [16]): 21.4 mm; zone of inhibition at 200 µg/mL (Staphylococcus aureus [17]): 22 mm; zone of inhibition at 200 µg/mL (Bacillus subtilis [18]): 21.2 mm; zone of inhibition at 200 µg/mL (Escherichia coli [19]): 22.6 mm |
| CC(C)c1ccc(/C=C(/NC(=O)c2ccccc2)C(=O)NC(CS)C(=O)N(C(=O)NC2CCCCC2)C2CCCCC2)cc1 (configuration not stated) | 12.9 mm | 16.7 µg/mL (≈ 27 µM) | 58.5% | 28.2% | 74.7 µM | 15.4 mm | 92.8 µM | Non-toxic | 15.2 mm | 14.4 mm | 11.8 mm | 12.2 mm | 2.36 | Non-toxic | 82.2 µM | – |
| COc1cc([C@@H]2c3cc4c(cc3[C@H](O)[C@H]3COC(=O)[C@H]23)OCO4)cc(OC)c1OC [PODOFILOX] | – | 3.77 µg/mL (≈ 9.1 µM) | – | – | – | – | – | – | – | – | – | – | – | – | – | – |
| O=C(NCC(=O)N(C(=O)NC1CCCCC1)C1CCCCC1)/C(=C\c1ccccc1)NC(=O)c1ccccc1 | 18.1 mm | 6.02 µg/mL (≈ 11.3 µM) | 54% | 35.5% | 49.8 µM | 19.4 mm | 58.8 µM | Non-toxic | 19.2 mm | 19.1 mm | 20.2 mm | 20.7 mm | 0.89 | Non-toxic | 57.1 µM | – |
